What all share (type): cell-based, human
In assay [1] the test system is HEK293 non-cancerous cells. Description: MTT cell growth inhibition assay, HEK293. The settings on record: read-out: IC50 values, HEK293. The procedure, abridged:
(§1)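 MTT assay: cells seeded at 1 × 10^5/well and allowed to adhere 24 h (37°C, 5% CO2). Compound was diluted from DMSO:water (1:3) stock into incomplete medium; finals 300–0.07 μM for 24 h. After a PBS rinse, cells got MTT (5 mg/ml) for 3 h; formazan dissolved in DMSO; A540 read. % viability = OD sample/OD control ×100. IC50 from dose-response curve fitting. Three independent duplicate sets; untreated and cisplatin controls.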

In assay [2] the test system is KB head and neck cancer cells. Description: MTT cell growth inhibition assay, KB. The settings on record: read-out: IC50 values, KB. Summed up: as §1
The subject of the next assay is T98G brain cancer cells. The experiment in a line: MTT cell growth inhibition assay, T98G. As to conditions: read-out: IC50 values, T98G. The procedure, abridged: as §1
Assay [3] relates to SNU80 thyroid cancer cells. Description: MTT cell growth inhibition assay, SNU80. The settings on record: read-out: IC50 values, SNU80. The procedure, abridged: as §1
The next assay concerns T98G cells. The experiment in a line: Cellular uptake by fluorescence detection. As to conditions: 1–4 μM. The procedure, abridged: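 T98G cells in 96-well plates were allowed to adhere for 12 h, then exposed to 1–4 μM at 37°C in complete medium. After a PBS wash and medium replacement, cell-associated fluorescence was read on a plate reader (ex 330, em 485 nm). Free ligand served as the positive control. Microscopy: cells on glass slides, 2 μM overnight, ex 340–380 / barrier 435–485 filters.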

Where two headings read alike, the source gives them in different places.

By IC50 is commonly meant the concentration that gives 50% inhibition. Regarding `N.N.[Cl][Pt][Cl]` [cisplatin, reference compound], the concentration for half-maximal inhibition (IC50) in assay [1] (HEK293 non-cancerous cells, MTT, 24 h treatment) stood at 17.3 µM; in assay [2] (KB head and neck cancer cells, MTT, 24 h treatment) it was 72.6 µM; in the assay on T98G brain cancer cells (T98G brain cancer cells, MTT, 24 h treatment) it was 69.6 µM; in assay [3] (SNU80 thyroid cancer cells, MTT, 24 h treatment), 49.3 µM.
For `O=C(Nc1ccc(C#Cc2ccncc2)cc1)c1cccc(C(=O)Nc2ccc(C#Cc3ccncc3)cc2)n1` [Complex 1, N,N′-bis(4-(pyridin-4-ylethynyl)phenyl)pyridine-2,6-dicarboxamide], the concentration for half-maximal inhibition (IC50) was 157 µM in assay [1] (Homo sapiens, HEK293, 24 h); 125 µM in assay [2] (Homo sapiens, 24 h); 144 µM in the assay with T98G brain cancer cells (Homo sapiens, T98G, 24 h); 107 µM in assay [3] (Homo sapiens, 24 h). Moreover, the “cellular uptake: fluorescence detected in cells” value with T98G cells is recorded as “very weak fluorescence”.

These data come from article PMC5796531 (Chemistry (Weinheim an der Bergstrasse, Germany), 2014).
